# Screens from PubChem BioAssay.
# Most compounds without a hit are left out; they make up all but 2% or so of the library.
# NR2E3 ag-1: inhibitors of NR2E3-RetCOR corepressor binding, primary screen, NR2E3 agonist project, biochemical, TR-FRET, GST-NR2E3, biotin-RetCOR; Photoreceptor-specific nuclear receptor (Homo sapiens), Q9Y5X4; 1536-well; inhibition of corepressor binding, % at 4.78 µM; 0.12% of 320,000 active; AID 2300, 2010;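 active means percent inhibition above the cutoff of mean plus 3 SD of all tested compounds, set per screening campaign, cut at about 20% in these data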;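 further: 0% = DMSO wells and 100% = biotin wells as full block of FRET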
# Target sequence (Q9Y5X4 whole entry, looked up): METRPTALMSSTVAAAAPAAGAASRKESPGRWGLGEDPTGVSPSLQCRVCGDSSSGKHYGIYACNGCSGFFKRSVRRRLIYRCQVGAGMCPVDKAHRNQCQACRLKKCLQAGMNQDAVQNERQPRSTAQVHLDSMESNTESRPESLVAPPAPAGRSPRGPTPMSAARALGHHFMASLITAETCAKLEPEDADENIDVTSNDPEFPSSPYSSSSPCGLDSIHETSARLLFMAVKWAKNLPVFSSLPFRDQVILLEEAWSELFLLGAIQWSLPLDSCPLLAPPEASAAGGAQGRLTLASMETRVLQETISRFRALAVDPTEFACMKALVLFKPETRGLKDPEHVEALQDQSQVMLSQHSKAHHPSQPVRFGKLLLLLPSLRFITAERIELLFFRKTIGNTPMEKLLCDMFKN
#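 Test system: GST-NR2E3 and biotin-RetCOR proteins | Quantity: 1.35 nM GST-tagged NR2E3 final | Medium: Tris pH 7.5 | Also added: 7 nM biotin-RetCOR | Dosing: Compound at 4.8 µM, single dose | Timing: 5 h at 4 °C | Detection: Time-resolved FRET | Read-out basis: Percent inhibition | Benchmarks: Biotin wells as high control, 0.6% DMSO wells as low control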
# T cell HTS: modulators of CD8 T cell-vesicle binding, primary screen, mouse 2C CD8+ T cells, flow cytometry; 2C CD8+ T cell-vesicle binding; active compounds read low; response (vesicle binding), % at 7 µM; 0.068% of 330,000 active; AID 2052, 2009;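 active means response, share of CD8 T cells binding vesicles, and their 90th percentile fluorescence all below set limits, cut at about 80% in these data, passing the limit was not always enough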;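 further: values below 100% mean blocked vesicle binding to the CD8+ T cells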
#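 Assay system: 2C TCR transgenic mouse naive CD8+ T cells, MACS-purified | Read-out: CD8+ gate FL2 mean fluorescence as % of same-row positive control | Signal: High-throughput flow cytometry with anti-B7-1 and anti-CD8 staining | Timing: Binding step 1.5 h, 37 °C, antibody labelling 20 min, ice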
# Myeloid diff MLP: induction of myeloid progenitor differentiation, primary screen, cell-based, flow cytometry, MLPCN library; ER-HoxA9 myeloid progenitors, lysozyme-GFP differentiation; calls only at 10 µM; 1% of 360,000 active; AID 624256, 2012;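 active means normalized GFP-positive differentiation at or above the plate's own cutoff, the solvent-only control mean plus 3 SD; inconclusive means no clear call, values can overlap the other calls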;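 further: cells exposed to compound for four days before flow analysis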
# FXN GAA850 act: FXN promoter activators, primary screen, cell-based, luciferase luminescence, HEK293 lucGAA850. HEK293 lucGAA850 FXN promoter luciferase reporter, 24 h; percent of 10 µM SAHA response. activation, % at 6 µM. 0.56% of 360,000 active;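 active means activation above the average of all compounds screened plus 3 SD, cutoff fixed separately per campaign, cut at about 7.5% in these data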;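 further: 0% = DMSO wells and 100% = 10 µM SAHA wells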
# NR2E3 ag-2: NR2E3 agonists in two-hybrid cells, primary screen, cell-based, luminescence, CHO-S, Gal4-NCOR/VP16-NR2E3 | luciferase | inhibition of corepressor binding, % at 3.98 µM | 0.35% of 360,000 active | AID 602229, 2012;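 active means inhibition above the mean of all tested compounds plus 3 SD, cut at about 70% in these data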;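 further: 0% = DMSO with NR2E3 transfected cells and 100% = cells lacking NR2E3 construct; higher means lower luciferase signal from less NR2E3 corepressor binding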
# GAA30 counter: GAA30 FXN promoter activators, confirmation, counter-screen for GAA850 frataxin promoter activator project, cell-based, luminescence, HEK293, lucGAA30, triplicate; shares compounds with FXN GAA850 act; HEK293 lucGAA30 FXN promoter luciferase, 24 h; DMSO = 0%, 5 µM ipriflavone = 100%; activation, % at 6 µM; 66% of 1,900 active;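 active means mean activation above the mean of solvent-only control wells plus 3 SD, cut at about 22% in these data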;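 further: counterscreen of GAA850 promoter hits where activity marks nonselective or luminescence artifacts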
# FXN GAA850 conf: FXN GAA850 promoter activators in reporter cells, confirmation, cell-based, luminescence, HEK293 lucGAA850, triplicate; 86% of 1,900 active; AID 588351, 2011; activation, % at 6 µM; HEK293 lucGAA850 FXN promoter luciferase reporter, 24 h; 100% = activation by SAHA; shares compounds with FXN GAA850 act;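 active means mean activation above a set limit taken from the primary screen, cut at about 8% in these data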;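 further: 0% = DMSO wells and 100% = 10 µM SAHA wells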
# * marks the source's active call; other numbers are inactive results; i = inactive; ? = inconclusive; nt = no result shown; + = active, no number.
SMILES,NR2E3 ag-1,T cell HTS,Myeloid diff MLP,FXN GAA850 act,NR2E3 ag-2,GAA30 counter,FXN GAA850 conf
O=C(O)c1ccc(N=N/C(=N\Nc2ccc(C(=O)O)cc2)c2ccccc2)cc1,4,611,i,2,-37,nt,nt
COc1ccccc1-c1ccc2c(c1)C(C)(Cc1ccc(F)c(Cl)c1)C(=O)N2 (stereo not given),nt,nt,i,13*,-5,9,8.5*
OCC[C@@H]1C[C@H](O)[C@@H](O)[C@@]2(OCCCc3cc(C(F)(F)F)ccc32)O1,nt,nt,i,nt,13,nt,nt
COc1ccc(-c2nc(CCNS(=O)(=O)c3ccc4c(c3)OCCO4)cs2)cc1,4,239,i,-2,5,nt,nt
CC(=O)Nc1ccc(C(=O)OCC(=O)NC2CCCCCC2)cc1,nt,nt,i,-1,-16,nt,nt
C/C=C/Cn1c(SCc2ccc(C)cc2)nc2c1c(=O)[nH]c(=O)n2C,-3,263,i,8.7*,-1,23*,21*
O=C(NC1CCCC1)c1cc(-c2cccs2)on1,1,517,i,18*,-132,159*,92*
CCN(CC(=O)Nc1ccc(OC)cc1)CC(=O)Nc1cccc(S(=O)(=O)N2CCOCC2)c1,nt,nt,i,-2,-4,nt,nt
COc1ccc(CNC(=O)c2ccccc2NC(=O)C2=C(C)OCCS2)cc1,nt,nt,i,0,-4,nt,nt
O=C(Nc1ccc(N2CCOCC2)cc1N1CCOCC1)c1cccc([N+](=O)[O-])c1,1,0,i,0,8,nt,nt
CC(/C=N/NC(=O)Cc1cccs1)=C\c1ccco1,-4,319,i,0,-22,nt,nt
Cc1ccc(NN2C(=O)C=C(c3ccc(Cl)cc3)C2=O)cc1,-4,116,i,9.5*,-23,-6,18*
CC(=O)c1c(C)[nH]c(C(=O)OCC(=O)c2ccc(C)s2)c1C,-3,424,i,4,-32,nt,nt
CSCC[C@H]1COC[C@@H](Cc2ccccc2)N1c1ccccc1,nt,nt,i,0,-4,nt,nt
Cc1cc(NC(=O)C(C)SCC(=O)Nc2cc(C(F)(F)F)ccc2N2CCCCC2)no1 (stereo not given),-2,479,i,9.1*,-18,24*,16*
CC1(C(=O)O)CCN1C(=O)COc1ccc(Cl)cc1 (stereo not given),nt,nt,i,2,10,nt,nt
O=C(Nc1ccc(Cl)cc1F)C1CCCN(C2=NS(=O)(=O)c3ccccc32)C1 (stereo not given),nt,nt,i,1,-7,nt,nt
CC1CC(C)(C)Nc2ccc(N=O)cc21 (stereo not given),nt,nt,?,13*,-1,58*,67*
COc1ccc2cc3cc(C(=O)N4CCCCC4C)oc3nc2c1 (stereo not given),-1,306,+,8.0*,-142,122*,38*
CC(C)CN1CCN(C(=O)COC(=O)c2ccc(S(C)(=O)=O)c([N+](=O)[O-])c2)CC1,nt,nt,+,9.7*,-13,70*,15*
O=C(Cc1ccccc1)N1CCc2ccccc21,5,238,i,4,-24,nt,nt
CCN(CC)S(=O)(=O)c1ccc(OC)nc1,0,231,i,11*,-21,20,6
O=C(N/N=C/c1ccccn1)c1ccc(Br)cc1,-3,145,i,23*,0,-105,-31
COc1cc(C2NC(=O)NC(C)=C2C(=O)OCc2ccccc2)ccc1O (stereo not given),3,380,i,8.9*,-7,-3,10*
O=C(CCn1cnc(-c2ccccc2)c1-c1ccccc1)N/N=C/c1ccccc1O,2,155,i,-7,-3,nt,nt
SMILES,NR2E3 ag-1,T cell HTS,Myeloid diff MLP,FXN GAA850 act,NR2E3 ag-2,GAA30 counter,FXN GAA850 conf
CCCCOc1ccc(S(=O)(=O)NNC(=O)C2Cc3c(ccc4ccccc34)O2)cc1 (stereo not given),1,773,i,-4,-5,nt,nt
O=C(Nc1cccc2nsnc12)c1cc2c(cc1Cl)Sc1nccn1S2(=O)=O,nt,nt,i,0,-4,nt,nt
CN(C)c1ccc(-c2nnn(Cc3ccccc3Br)n2)cc1,2,nt,i,12*,-67,70*,26*
CCC(=O)/C=C1/Sc2ccccc2N1CC,-1,160,i,-1,13,nt,nt
Cc1nn(-c2ccccc2)c(Cl)c1/C=N/NC(=O)c1ccnn1C,-1,268,i,7.7*,-42,116*,42*
CCOC(=O)c1sc(Nc2ccccc2Cl)nc1C,6,363,i,9.9*,-117,103*,40*
CN(CC(=O)Nc1ccc(OC(F)(F)F)cc1)C(=O)Cc1cccs1,nt,181,i,3,-9,nt,nt
CCS(=O)(=O)CCSc1nc(C)cc(C)c1C#N,1,466,i,2,-17,nt,nt
COc1ccccc1N(C)S(=O)(=O)c1ccc(Cl)c(C(=O)Nc2ccccc2N2CCOCC2)c1,nt,nt,i,3,-7,nt,nt
CCn1c2ccc(C)cc2c2nc3cc(C(=O)O)ccc3nc21,3,642,i,8.0*,30,147*,47*
CCOC(=O)C1=C(CSc2nc(-c3ccccc3)ccc2C#N)OC(N)=C(C#N)C1c1ccc(OC)cc1 (stereo not given),1,218,+,8.9*,-83,66*,25*
CCOC(=O)c1ccc(N=c2sc(C(=O)OC)cc(=O)n2Cc2ccco2)cc1,-3,529,i,15*,-14,7,35*
CC(=O)c1ccc2oc3ccccc3c(=O)c2c1,5,253,i,8.6*,-44,87*,33*
Cn1c(NN)nc2c1c(=O)n(Cc1ccccc1)c(=O)n2C,nt,146,i,4,-8,nt,nt
N#Cc1cccc(C(=O)C(=O)N2CCN(c3ccccc3)CC2)c1,nt,nt,i,nt,nt,nt,nt
CCOC(=O)c1c(-c2ccc(F)cc2)csc1NC(=O)CN1C(=O)NC2(CCCCC2C)C1=O (stereo not given),-2,0,i,13*,0,9,18*
COC(=O)CN1C(c2ccc(Cl)cc2)=Nc2ccc(Cl)cc2C1c1ccccc1 (stereo not given),0,337,i,13*,-6,14,11*
O=C(O)c1ccc(N/N=C/c2ccc(-c3ccccc3)cc2)cc1,nt,nt,i,8.7*,-118,88*,31*
